VIM-2 inhibitor = inhibitors of Pseudomonas aeruginosa VIM-2 metallo-beta-lactamase | actives 0.89% (n = 290,000) | AID 1527 | purified VIM-2, nitrocefin hydrolysis, epi-absorbance fluorescence | inhibition, % at 5.6 µM;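 active = inhibition above the mean of all tested compounds plus 3 SD, cutoff set per screening run, cut at about 7.5% in these data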;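 also: red hydrolysis product quenches plate fluorescence so inhibitors raise well fluorescence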
PKA-R1A act = PKA-R1A complex activation; PKA-R1A dissociation, Cy5-IP20 fluorescence polarization; scaled: DMSO 0%, 113 µM cGMP 100%; P00514+P68181; activation, % at 11.4 µM; actives 0.083% (n = 340,000); AID 504707;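 active = percent activation above the mean of all tested compounds plus 3 SD, cut at about 19% in these data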;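 also: higher means more PKAc released from R1A so a rise in polarization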
MsrA inh = inhibits bovine methionine sulfoxide reductase A | purified bovine MsrA, absorbance read-out | inhibition, % at 15.5 µM | actives 0.75% (n = 360,000) | AID 651718; in the data active = inhibition above about 4.5%
IMP-1 inhibitor = blocks Pseudomonas aeruginosa IMP-1 metallo-beta-lactamase. purified IMP-1, nitrocefin hydrolysis, epi-absorbance fluorescence. inhibition, % at 5.6 µM. actives 0.45% (n = 290,000);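 active = inhibition above the mean plus 3 SD of all compounds in the same screening run, cut at about 4.5% in these data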
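System: purified recombinant IMP-1 beta-lactamase. Medium: Zinc- and detergent-supplemented HEPES buffer, pH 7.1. Compound: one 5.6 µM dose […]. Schedule: 15 min preincubation plus 25 min reaction at 25 °C. Technique: Epi-absorbance fluorescence, 480 nm excitation, 530 nm emission.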
PKA-R2B act = activators of human PKA-R2B complex. P22694+P31323. PKA-R2B holoenzyme dissociation, Cy5-IP20 fluorescence polarization; R2B truncated from residue 108, S112A mutant; 0% DMSO only, 100% 113 µM cGMP. activation, % at 11.4 µM. actives 0.079% (n = 340,000). AID 504700;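 active = activation above a cutoff set at the mean over all compounds plus 3 SD, cut at about 18% in these data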;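 also: higher means more holoenzyme dissociation and a rise in polarization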
Target sequence (P31323 whole entry, looked up, other chains not shown, the tested form may be a part): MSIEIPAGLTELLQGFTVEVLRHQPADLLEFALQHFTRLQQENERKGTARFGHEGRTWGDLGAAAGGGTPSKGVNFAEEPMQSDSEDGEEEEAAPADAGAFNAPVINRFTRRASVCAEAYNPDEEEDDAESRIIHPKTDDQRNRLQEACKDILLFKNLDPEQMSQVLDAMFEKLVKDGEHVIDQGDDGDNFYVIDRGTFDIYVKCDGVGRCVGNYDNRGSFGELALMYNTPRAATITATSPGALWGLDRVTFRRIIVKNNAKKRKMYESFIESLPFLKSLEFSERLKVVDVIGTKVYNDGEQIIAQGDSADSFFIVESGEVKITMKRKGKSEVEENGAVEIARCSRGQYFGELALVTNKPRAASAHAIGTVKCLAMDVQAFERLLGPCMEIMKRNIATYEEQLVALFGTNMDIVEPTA
bovine MsrA act = activators of bovine methionine sulfoxide reductase A; AID 602163; actives 0.3% (n = 360,000); activation, % at 10.6 µM; purified bovine MsrA, absorbance read-out; in the data active = activation above about 7.5%
MsrA activ conf = confirmation of bovine methionine sulfoxide reductase A activators | activation, % at 10.6 µM | actives 12% (n = 1,000) | shares compounds with bovine MsrA act | purified bovine MsrA, absorbance read-out; in the data active = activation above about 4%;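 also: enzyme coupled to thioredoxin and thioredoxin reductase with NADPH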
Each line names hits and unclear results; the compound was inactive in the other large screens (follow-up assays come after a bar, where shown). In the library only some 2.1% were active in any assay of this set; here they are far more common.

Cc1nc2ccc(NC(=O)N3CCSCC3)cc2s1	none
CC(=O)Nc1ccc(NC(=O)c2ccnn2C)cc1	none (no result: VIM-2 inhibitor, IMP-1 inhibitor)
Cc1c(NC(=O)Cn2[nH]c(=O)c3ccccc3c2=O)c(=O)n(-c2ccccc2)n1C	bovine MsrA act 23 | MsrA activ conf inactive
COc1ccc(-c2cc(-c3ccccc3)nc(N3CCCC3)n2)cc1OC	IMP-1 inhibitor 4.8, bovine MsrA act 8.0 | MsrA activ conf inactive
COc1ccc(Sc2cccc3c2S(=O)(=O)N([C@H](C)c2ccccc2)C[C@@H](COCc2ccccc2)O3)cc1OC	none (no result: VIM-2 inhibitor, PKA-R1A act, IMP-1 inhibitor, PKA-R2B act, bovine MsrA act)
Cc1ccc(C(=O)NC(=S)NNC(=O)CC#N)cc1	bovine MsrA act 7.8 | MsrA activ conf 4.1
COc1ccc(C)cc1N(C(=O)c1ccccc1F)c1nc2ccccc2s1	bovine MsrA act 13 | MsrA activ conf inactive
Cc1cccc(NC(=O)CNC(=O)c2ccc3nc[nH]c3c2)c1C	none (no result: VIM-2 inhibitor, IMP-1 inhibitor)
COc1ccc(NC(=O)CN2C(=O)NC(C)(Cc3ccc(OC)c(OC)c3)C2=O)cc1 (stereo unspecified)	none (no result: VIM-2 inhibitor, IMP-1 inhibitor)
O=C(c1ccc([N+](=O)[O-])o1)N1CCc2ccccc21	bovine MsrA act 10.1 | MsrA activ conf inactive
CS(=O)(=O)c1ccc(C(=O)Nc2ccc(S(=O)(=O)N3CCCCC3)cc2)cc1	bovine MsrA act 14.9 (no result: VIM-2 inhibitor, IMP-1 inhibitor) | MsrA activ conf inactive
CCC(C)Sc1ccc([C@@H]2[C@H]3C(=O)N(C)C(=O)[C@H]3[C@]3(C(=O)OC)CCCN23)cc1 (stereo partly specified)	none (no result: VIM-2 inhibitor, IMP-1 inhibitor)
CCOc1ccc2nc(N(Cc3ccccc3)C(=O)CCNC(C)=O)sc2c1	none
Cc1ccn2c(=O)nc(SCC(=O)OCc3ccccc3)nc2c1	none (no result: VIM-2 inhibitor, IMP-1 inhibitor)
COc1cc(/C=N/NC(=O)CC2(C)OCCO2)cc(Br)c1O	none
CC(=O)Nc1ccc(NC(=O)CC(C)n2ccnc2)cc1 (stereo unspecified)	bovine MsrA act 8.5 | MsrA activ conf inactive
Cc1nn(CC(=O)NCCCN2CCOCC2)c(C)c1[N+](=O)[O-]	bovine MsrA act 14 | MsrA activ conf inactive
CC(C)(C)OC(=O)NCCCCCNC(=O)c1nc[nH]c1C(=O)NCCCCCNC(=O)OC(C)(C)C	none (no result: VIM-2 inhibitor, IMP-1 inhibitor)
CC1CCCC(C)N1/N=C/c1cc(Br)cc(Br)c1O (stereo unspecified)	bovine MsrA act 9.2 | MsrA activ conf inactive
CCOC(=O)c1cccc(NC(=O)c2cnc3ccccc3n2)c1	bovine MsrA act 13 | MsrA activ conf inactive
O=C(NC(=S)NN1CCOCC1)c1cc(Br)ccc1Cl	none (no result: VIM-2 inhibitor, IMP-1 inhibitor)
COc1ccc(-n2c(=O)[nH]cc(C(=O)Nc3ccc4c(c3)OCO4)c2=O)cc1OC	bovine MsrA act 11.6 | MsrA activ conf inactive
Cn1cc(/C=C/C(=O)c2ccccc2)c2ccccc21	bovine MsrA act 9.1 | MsrA activ conf inactive
CCCCc1nnc(NC(=O)CCS(=O)(=O)c2ccc(C)cc2)s1	bovine MsrA act 7.8 (no result: VIM-2 inhibitor, IMP-1 inhibitor) | MsrA activ conf inactive
Cc1cc(OCC(=O)Nc2ccccn2)c2c(C)c(C)c(=O)oc2c1	none
CC(=O)Nc1ccc(C(=O)Nc2ccc(S(=O)(=O)N3CCCCC3)cc2)cc1	none
S=C(NCCCN1CCOCC1)Nc1ccc(Cl)c(Cl)c1	bovine MsrA act 14 | MsrA activ conf inactive
O=C(Nc1nnc(-c2ccco2)o1)c1ccc(S(=O)(=O)N2CCCC2)cc1	bovine MsrA act 15.6 | MsrA activ conf inactive
C=CCNC(=O)C1CC(=O)N(c2ccc(OCC(=O)Nc3c(C)cccc3C)cc2)C1 (stereo unspecified)	none
NC(=O)c1ncn2c(=O)n(CCCl)nnc12	none (no result: VIM-2 inhibitor, PKA-R1A act, IMP-1 inhibitor, PKA-R2B act, bovine MsrA act)
CCOC(=O)c1cc2cc3ccccc3cc2[nH]1	none
N#Cc1ccc2sn(-c3ccccc3)c(=O)c2c1	bovine MsrA act 12 (no result: VIM-2 inhibitor, IMP-1 inhibitor) | MsrA activ conf 8.9
CCc1nnc(N/N=C/c2cccs2)n1N	bovine MsrA act 8.1 | MsrA activ conf inactive
CCc1ccc(-c2nc(SCC(=O)c3c(N)n(C4CC4)c(=O)[nH]c3=O)n[nH]2)cc1	none (no result: VIM-2 inhibitor, IMP-1 inhibitor)
COc1ccc(N2CCN(C(=O)c3cc(-c4ccc(F)cc4)[nH]c3C)CC2)cc1	none
CCOC(=O)[C@@H]1CSCCS(=O)(=O)N1C(=O)[C@H](C)NC(=O)OC(C)(C)C	none (no result: VIM-2 inhibitor, PKA-R1A act, IMP-1 inhibitor, PKA-R2B act, bovine MsrA act)
COc1ccccc1C1/C(=C(/O)c2ccccc2)C(=O)C(=O)N1CCO (stereo unspecified)	none
CCCc1cc(=O)[nH]c(SCC(=O)Nc2cc(S(=O)(=O)N3CCOCC3)ccc2N(CC)CC)n1	none (no result: VIM-2 inhibitor, IMP-1 inhibitor)
COC(=O)c1ccc(NC(=O)[C@H](C)NC(N)=O)cc1	bovine MsrA act 23 | MsrA activ conf inactive
CS(=O)(=O)c1nc(-c2ccc(F)cc2)cc(C(F)(F)F)n1	none
CC(C)[C@H](NC(=O)c1ccccc1)C(=O)OCc1nc2scc(-c3ccccc3)c2c(=O)[nH]1	bovine MsrA act 13 | MsrA activ conf 6.3
CCc1cccc(CC)c1NC(=O)/C(C#N)=C/c1ccccc1C(F)(F)F	bovine MsrA act 11 | MsrA activ conf inactive
CCOC(=O)C(C)Oc1cccc2c(=O)n(CC(=O)Nc3cccc(OC)c3)ccc12 (stereo unspecified)	bovine MsrA act 8.4 | MsrA activ conf inactive
CCOC(=O)CSc1ncnc2c1nnn2-c1ccc(F)cc1	none
Nc1ccc2c(c1)C(=O)c1ccccc1-2	none (no result: VIM-2 inhibitor, IMP-1 inhibitor)
CC(=O)Nc1ccc2sn(-c3ccccc3)c(=O)c2c1	bovine MsrA act 9.8 (no result: VIM-2 inhibitor, IMP-1 inhibitor) | MsrA activ conf 5.7
Cc1cccc(NCc2ccccc2O)c1C	bovine MsrA act 15 | MsrA activ conf inactive
CC(Oc1ccccc1Cl)C(=O)N1CCOCC1 (stereo unspecified)	bovine MsrA act 11 | MsrA activ conf inactive
Cc1cc(C#N)c(C)n1-c1cc(C(F)(F)F)ccc1N1CCOCC1	bovine MsrA act 8.6 | MsrA activ conf inactive
Cc1c(OC(C)C(=O)O)ccc2c3c(c(=O)oc12)CCCC3 (stereo unspecified)	none
COc1ccc(Oc2nc(C(F)(F)F)nc3ccccc23)cc1	none
CCN(CC)S(=O)(=O)c1ccc(NC(=O)CNC2CCCCC2)cc1	bovine MsrA act 8.4 | MsrA activ conf inactive
O=C(N1CCOCC1)N1CCN(C(=O)N(c2ccccc2)c2ccccc2)CC1	bovine MsrA act 7.9 | MsrA activ conf inactive
c1ccc2[nH]c3cc4ncnc4cc3nc2c1	bovine MsrA act 18 | MsrA activ conf 15
FC(F)c1nc2ccccc2[nH]1	none
Cc1cccc2cc3cccc(C)c3nc12	bovine MsrA act 8.9 | MsrA activ conf inactive
COc1ccc(C)cc1N(C(=O)c1ccccc1)c1nc2ccccc2s1	none
O=C(NCc1cccnc1)C(=O)NCC1OCCN1S(=O)(=O)c1ccc(F)cc1 (stereo unspecified)	bovine MsrA act 8.4 | MsrA activ conf inactive

Compound activity deposited in PubChem by The Scripps Research Institute Molecular Screening Center.
